Screens deposited in PubChem BioAssay by Broad Institute.
Xi reactivation – activators of X-chromosome reactivation in mouse fibroblasts | XiGFP mouse fibroblasts, % GFP-positive cells imaging, 3 d; cells co-treated with 5-aza-dC sensitizer; scaled so ellipticine positive control = 100% | activation, % at 7.58 µM | hit rate 0.055% among 360,000 | AID 743238;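 active means mean normalized replicate activation at least 10% and every replicate at or above 10%; inconclusive means only one of the two criteria met; inactive means mean below 10% and not all replicates reach 10%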
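Assay system – SV40-immortalized XiGFP fibroblast cells, line 68-5-11 · Buffer or medium – DMEM supplemented with 5-aza-dC as sensitizing agent · Dosing – one concentration, pinned · Benchmarks – positive control ellipticine, 6 µM final · Times – 3 days compound exposure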
esBAF inh – SWI/SNF esBAF complex inhibition. mouse ES cells, Bmi1-luciferase knock-in reporter, 24 h; 100% = twice the neutral-well signal. hit rate 2% among 350,000. AID 602393. reporter increase, % at 12.5 µM; in the data active means activation above about 40%; inconclusive means no clear call, values can overlap the other calls;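 further: a rise in the Bmi1 reporter signal indicates esBAF inhibition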
Wnt bcat act – activators of Wnt/beta-catenin signaling | hit rate 1.2% among 300,000 | activation, % at 9.35 µM | Wnt/beta-catenin reporter cell assay, activator, plate reader; in the data active means activation above about 30%, passing the limit was not always enough; inconclusive means no clear call, values can overlap the other calls
MITF act – increases MITF-driven TRPM1 promoter luciferase signal; activation, % at 12.5 µM; SK-MEL-5 TRPM1-promoter luciferase, 24 h; % of positive control, neutral wells = 0; hit rate 0.75% among 300,000; AID 588334;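 active means mean activation of at least 80% with every replicate also reaching 80%; inconclusive means mean reaches 80% but some replicate falls short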
Vif inh – HIV Vif inhibition | HEK293T cells, Vif self-association by quenched fluorescence, imaging, 24 h | inhibition, % at 7.49 µM | hit rate 0.35% among 340,000 | AID 602346; in the data active means inhibition above about 50%, passing the limit was not always enough; inconclusive means no clear call, values can overlap the other calls; inactive means below about 31%
Large screens that a line does not name were inactive. Most compounds without a hit are left out; they make up all but 2.6% or so of the library.

C[C@@H]1CN([C@@H](C)CO)C(=O)c2c(c3ccccc3n2C)-c2ccccc2CO[C@@H]1CN(C)C(=O)C1CC1	none (no result: Wnt bcat act, MITF act, Vif inh)
Cc1ccc(C(=O)Nc2cc3c(oc2=O)CCCC3=O)cc1	Wnt bcat act 34 (no result: Xi reactivation, esBAF inh, MITF act)
O=C(NCc1cccc(C(F)(F)F)c1)c1cccc2c1C(=O)c1ccc(N3CCC(Cc4ccccc4)CC3)cc1S2(=O)=O	Vif inh 122.5 (no result: Xi reactivation, Wnt bcat act)
Cc1ccc(N(Cc2ccccc2)C(=O)c2cccc(S(=O)(=O)N3CC(C)OC(C)C3)c2)cc1 (configuration not stated)	esBAF inh 64
COc1ccc(OC)c(NC(=S)NCCSc2ccc(C)cc2)c1	none (no result: esBAF inh)
Cc1cc(NC(=O)/C=C/c2ccc(F)cc2)n(-c2nc3ccccc3[nH]2)n1	none (no result: esBAF inh)
Cc1ccc(Nc2cc(C)nc(-c3ccccc3)n2)cc1	esBAF inh inconclusive, Wnt bcat act inconclusive, MITF act 122 (no result: Vif inh)
CO[C@H]1CN(C)C(=O)c2cc(NC(=O)C3CCC3)ccc2OC[C@@H](C)N(C(=O)NC(C)C)C[C@@H]1C	none (no result: Wnt bcat act, MITF act, Vif inh)
Cc1sc2nc3c4ccccc4c(NCc4ccco4)nn3c(=O)c2c1C	MITF act 85 (no result: Xi reactivation, esBAF inh, Wnt bcat act)
COc1ccc2c3c(n(C)c2c1)[C@@H](CO)N(C(=O)C1CCCCC1)CC31CCN(C(=O)CN(C)C)CC1	none (no result: esBAF inh, Wnt bcat act, MITF act, Vif inh)
Cc1cc(NCCCN)nc(-c2ccccc2O)n1	esBAF inh 45 (no result: Xi reactivation, Wnt bcat act)
CC1=CC(=O)c2ccccc2C1=O	none
Cc1cc2ncc(-c3ccc(Cl)cc3)c(N)n2n1	esBAF inh 62.0, MITF act inconclusive
Cc1ccc(-c2nnc(-c3cccc4ccccc34)o2)cc1	esBAF inh 54
COc1ccc2cc3cc(C(=O)NCCCN4CCc5ccccc5C4)sc3nc2c1	none (no result: esBAF inh)
CCC(=O)Nc1ccc2c(c1)C(=O)N(C)C[C@H](OC)[C@H](C)CN(C(=O)Cc1ccccn1)[C@@H](C)CO2	none (no result: Wnt bcat act, MITF act, Vif inh)
Cn1c(O)c(/C=N/NC(=O)c2cc3ccccc3cc2O)c2ccccc21	esBAF inh 46.9 (no result: MITF act)
COc1ccc(S(=O)(=O)N[C@H]2CC[C@H](CCn3cc(C(C)C)nn3)O[C@H]2CO)cc1	none (no result: Wnt bcat act, MITF act, Vif inh)
CO[C@@H]1CN(C)C(=O)c2ccc(NC(=O)c3ccc(F)cc3)cc2OC[C@H](C)N(C(C)=O)C[C@@H]1C	none (no result: Wnt bcat act, MITF act, Vif inh)
C=C(C(=O)c1ccccc1)C(c1ccccc1)C(C)C(=O)c1ccccc1 (configuration not stated)	none (no result: esBAF inh)
Cc1ccc(-n2c(C)cc(C(=O)COC(=O)c3c(C)noc3C)c2C)cc1	Wnt bcat act 51 (no result: Xi reactivation)
C[C@@H]1CN([C@@H](C)CO)C(=O)c2cccc(NC(=O)Nc3cccc4ccccc34)c2O[C@H]1CN(C)S(=O)(=O)c1cn(C)cn1	none (no result: esBAF inh, Wnt bcat act, MITF act, Vif inh)
C[C@@H]1CCCCO[C@H](CN(C)Cc2ccc(C(=O)Nc3ccccc3N)cc2)[C@@H](C)CN([C@@H](C)CO)C(=O)c2cc(N(C)C)ccc2O1	none (no result: esBAF inh, Wnt bcat act, MITF act, Vif inh)
Clc1ccc(C=NN2CCCCCC2)cc1Cl	Wnt bcat act 56 (no result: esBAF inh)
CCC(=O)Nc1ccc2c(c1)C(=O)N(C)C[C@@H](OC)[C@H](C)CN(C(=O)c1cccnc1)[C@@H](C)CO2	none (no result: Wnt bcat act, MITF act, Vif inh)
C[C@H]1CN([C@@H](C)CO)C(=O)Cc2cc(NS(=O)(=O)c3cn(C)cn3)ccc2O[C@@H]1CN(C)CC1CC1	none (no result: Wnt bcat act, MITF act, Vif inh)
O=C(C[C@@H]1CC[C@@H](NC(=O)C2CCOCC2)[C@@H](CO)O1)NCc1ccncc1	none (no result: esBAF inh, Wnt bcat act, MITF act, Vif inh)
COc1cccc(N=c2oc3ccccc3cc2-c2nc3ccccc3[nH]2)c1	Wnt bcat act 46.7 (no result: Xi reactivation)
O=C(N[C@H]1CC[C@@H](CCNS(=O)(=O)c2cccc(Cl)c2)O[C@H]1CO)c1ccc(F)cc1	none (no result: Wnt bcat act, MITF act, Vif inh)
Nc1nc(Nc2ccccc2)nc(N2CCCC2)c1[N+](=O)[O-]	esBAF inh 50
CCCNC(=O)N1CC2(CCN(C(C)=O)CC2)c2c(n(C)c3cc(OC)ccc23)[C@H]1CO	none (no result: esBAF inh, Wnt bcat act, MITF act, Vif inh)
O=C(NCC(c1ccco1)N1CCCCC1)c1cc2c(s1)CCCC2 (configuration not stated)	none
Cc1ccc(-c2onc3ccc(C(=O)O)cc23)cc1	esBAF inh 50 (no result: MITF act)
O=C(Cc1c(F)cccc1Cl)Nc1nc2ccccc2s1	none (no result: esBAF inh)
COc1cccc(-c2cc(C(=O)NC3CCCC3)no2)c1	none (no result: Xi reactivation, esBAF inh, Wnt bcat act)
COc1ccc(-c2noc(CCc3ccccc3)n2)cc1	esBAF inh 57.1
COc1ccc(-c2noc(Cc3cccs3)n2)cc1	esBAF inh 54.6, MITF act 118.6 (no result: Xi reactivation)
CN1C(=O)C2(Oc3ccccc3C3CC(c4ccccc4)=NN32)c2ccccc21 (configuration not stated)	esBAF inh 95 (no result: Xi reactivation, Wnt bcat act)
O=C(C[C@H]1CC[C@H]2[C@@H](COC[C@H](O)CN2Cc2ccccc2)O1)N1CCOCC1	none (no result: Wnt bcat act, MITF act, Vif inh)
COc1ccc(/C=C/c2nc(-c3ccccc3O)n[nH]2)cc1	Wnt bcat act 38 (no result: esBAF inh)
O=S(=O)(N[C@H]1CC[C@H](CCn2cc(-c3ccccn3)nn2)O[C@@H]1CO)c1cccc(F)c1	none (no result: Wnt bcat act, MITF act, Vif inh)
Cc1ccc(NC(=O)c2cc(=O)c3ccccc3o2)cc1	esBAF inh 56, Wnt bcat act inconclusive (no result: Xi reactivation)
COc1cc(C(=S)N2CCCC2)ccc1OCc1ccc(C)cc1	esBAF inh 47
CCCNC(=O)Nc1ccc2c(c1)C(=O)N(C)C[C@H](OC)[C@H](C)CN(Cc1ccccc1)[C@@H](C)CO2	none (no result: Wnt bcat act, MITF act, Vif inh)
CN(C)C(=O)C[C@H]1C=C[C@@H](NS(=O)(=O)c2ccccc2)[C@@H](CO)O1	none (no result: Wnt bcat act, MITF act, Vif inh)
OC(c1ccc(F)c(F)c1)c1nc(-c2cccs2)cs1 (configuration not stated)	none (no result: MITF act)
COc1ccccc1C1CCN(C(=O)c2cnn(-c3ccccc3)c2C)CC1	Wnt bcat act 41
COc1ccc2c3c(n(C)c2c1)[C@@H](CO)N(Cc1cc(F)ccc1F)CC31CCN(C(=O)C2CC2)CC1	none (no result: esBAF inh, Wnt bcat act, MITF act, Vif inh)
O=C(COc1cccnc1[N+](=O)[O-])Nc1cc(Cl)ccc1Cl	esBAF inh 48
Cc1nc2ccc(NC(=O)COc3ccccc3C)cc2s1	none
O=C(COC(=O)Cc1ccccc1F)Nc1ccc(SC(F)F)cc1	none (no result: esBAF inh)
Cc1coc(C)c1C(=O)Nc1ccc2ccccc2c1	esBAF inh 57
O=C(Nc1ccc(N2CCN(C(=O)c3ccco3)CC2)cc1)c1cccc(F)c1	esBAF inh 54 (no result: Xi reactivation, MITF act)
O=[N+]([O-])c1ccc(/C=N\N2CCN(c3ccc(Cl)cc3)CC2)cc1	none (no result: Xi reactivation, Wnt bcat act)
O=C(CSC(=S)N1CCSCC1)c1ccc(Cl)cc1	MITF act 82 (no result: esBAF inh)
O=C(CCNC(=O)c1ccccc1Cl)Nc1nc(-c2ccc(F)cc2)cs1	none (no result: esBAF inh)
O=C(c1cc(COc2cccc3cnccc23)on1)N1CCCC(CCCO)C1 (configuration not stated)	none
O=C(Nc1ccccc1)C1=C(N2CCOCC2)/C(=C/c2cccnc2)CC1	esBAF inh 41.8 (no result: Xi reactivation)
FC(F)(F)c1ccccc1Cc1c(-c2ccc(Cl)cc2)nc2ccc(Cl)cn12	esBAF inh 64 (no result: MITF act, Vif inh)
O=C(c1cc(Br)c(Br)s1)N1CCc2ccccc2C1	esBAF inh 42
CCCN(C)C[C@H]1Oc2cc(C#Cc3cccnc3)ccc2S(=O)(=O)N([C@H](C)CO)C[C@@H]1C	none (no result: Wnt bcat act, MITF act, Vif inh)
C[C@@H]1CN([C@@H](C)CO)C(=O)c2cccc(NC(=O)C3CCOCC3)c2O[C@@H]1CN(C)C(=O)Nc1ccc(C(F)(F)F)cc1	none (no result: Wnt bcat act, MITF act, Vif inh)
CCOc1c(OC(C)=O)ccc(/C=C/c2ccc3cccc(OC(C)=O)c3n2)c1[N+](=O)[O-]	esBAF inh 66 (no result: Xi reactivation, Vif inh)
C[C@H](CO)N1C[C@H](C)[C@H](CN(C)C)Oc2cc(C#Cc3cccnc3)ccc2S1(=O)=O	none (no result: Wnt bcat act, MITF act, Vif inh)
